In ChEMBL document CHEMBL2311439, “New bis-thiazolium analogues as potential antimalarial agents: design, synthesis, and biological evaluation” (J Med Chem, 2013):

Assays:
Plasmodium falciparum = experiment: Antiplasmodial activity against Plasmodium falciparum Nigeria infected in human erythrocytes assessed as incorporation of [3H]hypoxanthine after 48 hrs; assay type: functional, organism-based
Summary of the method: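 Nigerian-strain P. falciparum-infected erythrocytes at 1.5% final hematocrit and 0.6% parasitemia, grown in Hepes-buffered RPMI 1640 with 10% AB human serum. Drugs dissolved in DMSO, final DMSO ≤0.25%. Modified Desjardins test: [³H]hypoxanthine incorporation measured after 48 h drug contact. IC₅₀ is the concentration giving 50% growth inhibition. Two independent experiments.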

[1] = test system: Plasmodium vinckei petteri; experiment: Antimalarial activity against Plasmodium vinckei petteri 279BY infected in Swiss mouse administered as ip qd for 4 days measured on day 5; assay type: functional
Summary of the method: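 Female Swiss mice infected intravenously with 10⁷ P. vinckei petteri 279BY parasites (parasitemia 0.5−1% on day 1). Compounds in DMSO, 0.9% NaCl or intralipid/DMSO (90/10) given ip once daily on days 1−4 postinfection. Parasitemia read on day 5. ED₅₀ is the dose giving 50% parasitemia inhibition, determined only when parasitemia fell by at least 85%. Three mice per dose.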

[2] = Oral bioavailability in Sprague-Dawley rat at 12 mg/kg; assay type: ADME, organism-based; details: in vivo
Mus musculus = experiment: Toxicity in ip dosed Swiss mouse administered for 4 days measured on day 5; assay type: organism-based; details: in vivo, 96 h
Jurkat = experiment: Cytotoxicity against human Jurkat cells after 24 hrs by [3H]thymidine incorporation assay; assay type: cell-based
Summary of the method: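 Human Jurkat lymphoblasts exposed to compounds for 24 h, then [³H]thymidine added to gauge viability. Values are means of two independent experiments run in duplicate, differing by less than 40%.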

[3] = Therapeutic index, ratio of ED50 for human Jurkat cells to IC50 for Plasmodium falciparum Nigeria infected in human erythrocytes; assay type: cell-based

Row | SMILES | IC50 (Plasmodium falciparum) [µM] | ED50 [1] [mg/kg] | further results
1 | Cc1c(CCOCCCCCCOCCc2sc[n+](C)c2C)sc[n+]1C | 0.12 |  | 
2 | Cc1c(CCOCCCCCCOCCc2sc[n+](Cc3ccccc3)c2C)sc[n+]1Cc1ccccc1 | 0.015 |  | 
3 | Cc1c(CCO)sc[n+]1CCCCc1ccc(CCCC[n+]2csc(CCO)c2C)cc1.[Cl-].[Cl-] | 0.0205 | 1.2 | 
4 | C/C(=C1\CCOC(=O)S1)N(C=O)CCCCCCCCCCCCN(C=O)/C(C)=C1\CCOC(=O)S1 |  |  | bioavailability [2]: 15%
5 | Cc1c(CCO)sc[n+]1CCOc1ccc(Cc2ccc(OCC[n+]3csc(CCO)c3C)cc2)cc1.[Cl-].[Cl-] | 0.022 | > 1 | 
6 | COCCc1sc[n+](CCOc2ccc(Cc3ccc(OCC[n+]4csc(CCOC)c4C)cc3)cc2)c1C.[Cl-].[Cl-] | 0.0225 | > 1 | 
7 | COCCc1sc[n+](CCOc2ccc(C(=O)c3ccc(OCC[n+]4csc(CCOC)c4C)cc3)cc2)c1C.[Cl-].[Cl-] | 0.08 | > 2 | Activity (Mus musculus): Non-toxic
8 | COCCc1sc[n+](CCOc2ccc(-c3ccc(OCC[n+]4csc(CCOC)c4C)cc3)cc2)c1C.[Br-].[Br-] | 0.0185 | > 0.6 | 
9 | COCCc1sc[n+](Cc2ccc(OCCCCCOc3ccc(C[n+]4csc(CCOC)c4C)cc3)cc2)c1C.[Cl-].[Cl-] | 0.313 | > 0.4 | 
10 | Cc1c(CCO)sc[n+]1CCCc1ccc(CCC[n+]2csc(CCO)c2C)cc1.[Cl-].[Cl-] | 0.0775 | > 0.5 | 
11 | COCCc1sc[n+](CCCc2ccc(CCC[n+]3csc(CCOC)c3C)cc2)c1C.[Cl-].[Cl-] | 0.0365 | > 1 | 
12 | COCCc1sc[n+](CCCCc2ccc(CCCC[n+]3csc(CCOC)c3C)cc2)c1C.[Cl-].[Cl-] | 0.0083 | 0.13 | Activity (Mus musculus): Non-toxic
13 | COCCc1sc[n+](CCCCc2cccc(CCCC[n+]3csc(CCOC)c3C)c2)c1C.[Cl-].[Cl-] | 0.009 | > 1 | 
14 | Cc1c(CCO)sc[n+]1CCCCc1ccc(CCCC[n+]2csc(CCO)c2C)s1.[Cl-].[Cl-] | 0.0165 | > 0.6 | 
15 | COCCc1sc[n+](CCCCc2ccc(CCCC[n+]3csc(CCOC)c3C)s2)c1C.[Cl-].[Cl-] | 0.0027 | 0.28 | IC50 (Jurkat): 63 µM
16 | Cc1c(CCO)sc[n+]1CCCCc1ccc(CCCC[n+]2csc(CCO)c2C)c2ccccc12.[Cl-].[Cl-] | 0.0067 | > 0.6 | 
17 | COCCc1sc[n+](CCCCc2ccc(CCCC[n+]3csc(CCOC)c3C)c3ccccc23)c1C.[Cl-].[Cl-] | 0.0021 | > 0.6 | 
18 | COCCc1sc[n+](CCCCc2ccc3ccc(CCCC[n+]4csc(CCOC)c4C)cc3c2)c1C.[Cl-].[Cl-] | 0.0063 | 0.5 | selectivity ratio [3]: 170000; IC50 (Jurkat): 465 µM
19 | COCCc1sc[n+](CCCCc2ccc(-c3ccc(CCCC[n+]4csc(CCOC)c4C)cc3)cc2)c1C.[Cl-].[Cl-] | 0.0025 | 0.7 | 
20 | Cc1c(CCO)sc[n+]1CC#Cc1ccc(C#CC[n+]2csc(CCO)c2C)cc1 | 1.25 |  | 
21 | COCCc1sc[n+](CC#Cc2ccc(C#CC[n+]3csc(CCOC)c3C)cc2)c1C | 0.42 |  | 
22 | Cc1c(CCO)sc[n+]1CCC#Cc1ccc(C#CCC[n+]2csc(CCO)c2C)cc1 | 0.173 |  | 
23 | Cc1c(CCOCc2cn(CCc3sc[n+](C)c3C)nn2)sc[n+]1C | 10 |  | 
24 | Cc1c(CCOCc2cn(CCc3sc[n+](Cc4ccccc4)c3C)nn2)sc[n+]1Cc1ccccc1 | 0.64 |  | 
25 | COCCc1sc[n+](CCCc2cn(CCc3sc[n+](C)c3C)nn2)c1C | 8.2 |  | 
26 | COCCc1sc[n+](CCCc2cn(CCc3sc[n+](Cc4ccccc4)c3C)nn2)c1C | 7 |  | 
27 | COCCc1sc[n+](CCCCCn2cc(CCC[n+]3csc(CCOC)c3C)nn2)c1C | 1.2 |  | 
28 | Cc1c(CCO)sc[n+]1CCCCCCCCCCCC[n+]1csc(CCO)c1C.[Br-].[Br-] [ALBITIAZOLIUM BROMIDE] |  | 0.2 | selectivity ratio [3]: 150000; IC50 (Jurkat): 347 µM
